Activity calls are given as the source filed them. The rule behind the calls is not given here.
Legend:
PC-12 [1] = test: Cytoprotective activity against oxygen-glucose deprivation/reoxygenation-induced damage in rat PC12 cells assessed as cell viability at 10 uM after 24 hrs by MTT assay (reference value: 70 +/- 5.1%); type: functional; details: PC-12, 24 h, read-out: Activity
PC-12 [2] = test: Cytoprotective activity against H2O2-induced damage in rat PC12 cells assessed as cell viability at 10 uM after 24 hrs by MTT assay (reference value: 70.1 +/- 3.7%); type: functional; details: PC-12, 24 h, read-out: Activity
Rattus norvegicus [3] = test: Increase in neurological function in Sprague-Dawley rat middle cerebral artery occlusion and reperfusion model assessed as decrease in behavior deficit at 80 mg/kg administered via oral gavage as qd for 7 days measured on day 7 post reperfusion by Zea Longa's test; type: functional, organism-based
Procedure, shortened: (§1)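 Male SD rats (260–280 g) underwent MCAO with reperfusion. They were randomized to model, 80 mg/kg 3-n-butylphthalide, or compound at 20, 40 or 80 mg/kg. Rats without neurological impairment after reperfusion were excluded. Neurological deficit was scored on days 1–7 by the Zea Longa test, and forelimb falls were counted in a grid test.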

Rattus norvegicus [4] = test: Reversal of middle cerebral artery occlusion and reperfusion-induced decrease in body weight in Sprague-Dawley rat assessed as body weight at 80 mg/kg administered via oral gavage as qd for 7 days measured on day 7 post reperfusion (reference value: 82%); type: functional; set-up: scale not given: the % may be the effect or the level left
Rattus norvegicus [5] = test: Reversal of middle cerebral artery occlusion and reperfusion-induced death in Sprague-Dawley rat assessed as survival rate at 80 mg/kg administered via oral gavage as qd for 7 days measured on day 7 post reperfusion (reference value: 50%); type: functional
Rattus norvegicus [6] = test: Anti-cerebral ischemia in Sprague-Dawley rat middle cerebral artery occlusion and reperfusion model assessed as decrease in brain infract volume at 80 mg/kg administered via oral gavage as qd for 7 days measured on day 7 post reperfusion by TTC staining-based assay; type: functional, organism-based
Procedure, shortened: (§2)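 Male Sprague-Dawley rats (260e280 g) randomised to MCAO/R, MCAO/R + NBP 80 mg/kg, or MCAO/R + compound at 20, 40 or 80 mg/kg. Rats without neurological impairment, or dead after reperfusion at 0 h, were excluded. On day 7, rats were transcardially perfused with PBS. Brains were cut into six 2-mm sections and stained with 1.5% TTC. Infarct = right pale area/left non-ischemic area, expressed as % of the MCAO/R group.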

[7] = Drug uptake in Sprague-Dawley rat brain at 40 mg/kg administered via oral gavage measured at 1 hr by LC-MS/MS method; type: ADME, organism-based; details: read-out: Drug uptake
Procedure, shortened: (§3)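 For the time-course, male SD rats (260–280 g) received a single 40 mg/kg oral gavage dose and were killed at 0.083, 0.25, 0.5, 1, 2, 4, 6, 8, 12 and 24 h (n = 3 each). Plasma and brain homogenate (three volumes of saline) were protein-precipitated, centrifuged, and analyzed by validated LC-MS/MS. Results are given as mean ± SD.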

Rattus norvegicus [8] = test: Reversal of middle cerebral artery occlusion and reperfusion-induced decrease in body weight in Sprague-Dawley rat assessed as body weight at 20 mg/kg administered via oral gavage as qd for 7 days measured on day 7 post reperfusion (reference value: 82%); type: functional; set-up: scale not given: the % may be the effect or the level left
[9] = Tmax in Sprague-Dawley rat plasma at 40 mg/kg administered via oral gavage by LC-MS/MS method; type: ADME, organism-based
[10] = Plasma concentration in Sprague-Dawley rat at 40 mg/kg administered via oral gavage measured at 0.5 hrs by LC-MS/MS method; type: ADME, organism-based; procedure, shortened: as §3
[11] = Drug uptake in Sprague-Dawley rat brain at 40 mg/kg administered via oral gavage measured at 0.25 hrs by LC-MS/MS method; type: ADME, organism-based; details: in vivo, BLD = below limit of detection; procedure, shortened: as §3
[12] = Plasma concentration in Sprague-Dawley rat at 40 mg/kg administered via oral gavage measured at 24 hrs by LC-MS/MS method; type: ADME, organism-based; procedure, shortened: as §3
Cortical neurone [13] = test: Neuroprotective activity against H2O2-induced damage in Sprague-Dawley rat primary cortical neurons assessed as cell viability at 10 uM after 24 hrs by MTT assay (reference value: 70 +/- 2.6%); type: functional; details: read-out: Activity
[14] = Plasma concentration in Sprague-Dawley rat at 40 mg/kg administered via oral gavage measured at 4 hrs by LC-MS/MS method; type: ADME, organism-based; procedure, shortened: as §3
Rattus norvegicus [15] = test: Increase in neurological function in Sprague-Dawley rat middle cerebral artery occlusion and reperfusion model assessed as decrease in forelimb falling number at 20 to 80 mg/kg administered via oral gavage as qd for 7 days measured on day 2 to 7 during compound dosing post reperfusion by grid test; type: functional, organism-based; procedure, shortened: as §1
[16] = AUC (0 to t) in Sprague-Dawley rat plasma at 40 mg/kg administered via oral gavage by LC-MS/MS method; type: ADME, organism-based
[17] = Antioxidant activity assessed as free radical scavenging activity at 25 mg/ml by ESR method; type: functional
Procedure, shortened: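 ESR spin-trapping was done at room temperature. 50 mmol/L TEMP and 25 mg/mL compound were mixed in DMSO and exposed to UVA light for 1 min before recording. Settings were 10 mW microwave power, 1 G field modulation and 150 G scan width.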

[18] = Drug uptake in Sprague-Dawley rat brain at 40 mg/kg administered via oral gavage measured at 8 hrs by LC-MS/MS method; type: ADME, organism-based; details: read-out: Drug uptake; procedure, shortened: as §3
[19] = Plasma concentration in Sprague-Dawley rat at 40 mg/kg administered via oral gavage measured at 1 hr by LC-MS/MS method; type: ADME, organism-based; procedure, shortened: as §3
[20] = Plasma concentration in Sprague-Dawley rat at 40 mg/kg administered via oral gavage measured at 2 hrs by LC-MS/MS method; type: ADME, organism-based; procedure, shortened: as §3
[21] = Drug uptake in Sprague-Dawley rat brain at 40 mg/kg administered via oral gavage measured at 2 hrs by LC-MS/MS method; type: ADME, organism-based; details: read-out: Drug uptake; procedure, shortened: as §3
Rattus norvegicus [22] = test: Reversal of middle cerebral artery occlusion and reperfusion-induced death in Sprague-Dawley rat assessed as survival rate at 40 mg/kg administered via oral gavage as qd for 7 days measured on day 7 post reperfusion (reference value: 50%); type: functional; details: 168 h
[23] = Drug uptake in Sprague-Dawley rat brain at 40 mg/kg administered via oral gavage measured at 24 hrs by LC-MS/MS method; type: ADME, organism-based; details: read-out: Drug uptake; procedure, shortened: as §3
[24] = Plasma concentration in Sprague-Dawley rat at 40 mg/kg administered via oral gavage measured at 0.083 hrs by LC-MS/MS method; type: ADME, organism-based; details: in vivo, BLD = below limit of detection; procedure, shortened: as §3
[25] = Ratio of AUC (0 to t) in Sprague-Dawley rat brain to plasma at 40 mg/kg administered via oral gavage; type: ADME, organism-based; details: read-out: Ratio AUC
Procedure, shortened: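 Brain-to-plasma exposure ratio, taken as AUC(0-t) in brain tissue divided by AUC(0-t) in plasma. Male SD rats (260–280 g) received a single 40 mg/kg oral gavage dose and were sampled from 0.083 to 24 h (n = 3 per time point). Brain was homogenized in saline and quantified by LC-MS/MS.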

[26] = Cmax in Sprague-Dawley rat plasma at 40 mg/kg administered via oral gavage by LC-MS/MS method; type: ADME, organism-based; set-up: dose 40 mg/kg, route oral
Rattus norvegicus [27] = test: Reversal of middle cerebral artery occlusion and reperfusion-induced death in Sprague-Dawley rat assessed as survival rate at 20 mg/kg administered via oral gavage as qd for 7 days measured on day 7 post reperfusion (reference value: 50%); type: functional; details: 168 h
Rattus norvegicus [28] = test: Anti-cerebral ischemia in Sprague-Dawley rat middle cerebral artery occlusion and reperfusion model assessed as decrease in brain infract volume at 20 to 40 mg/kg administered via oral gavage as qd for 7 days measured on day 7 post reperfusion by TTC staining-based assay; type: functional, organism-based; procedure, shortened: as §2
Rattus norvegicus [29] = test: Increase in neurological function in Sprague-Dawley rat middle cerebral artery occlusion and reperfusion model assessed as decrease in behavior deficit at 20 to 80 mg/kg administered via oral gavage as qd for 7 days measured on day 7 post reperfusion by Zea Longa's test; type: functional, organism-based; procedure, shortened: as §1
[30] = Plasma concentration in Sprague-Dawley rat at 40 mg/kg administered via oral gavage measured at 12 hrs by LC-MS/MS method; type: ADME, organism-based; procedure, shortened: as §3
[31] = Plasma concentration in Sprague-Dawley rat at 40 mg/kg administered via oral gavage measured at 6 hrs by LC-MS/MS method; type: ADME, organism-based; procedure, shortened: as §3
[32] = Drug uptake in Sprague-Dawley rat brain at 40 mg/kg administered via oral gavage measured at 0.5 hrs by LC-MS/MS method; type: ADME, organism-based; details: read-out: Drug uptake; procedure, shortened: as §3
[33] = Cmax in Sprague-Dawley rat brain at 40 mg/kg administered via oral gavage by LC-MS/MS method; type: ADME, organism-based; set-up: dose 40 mg/kg, route oral
[34] = Drug uptake in Sprague-Dawley rat brain at 40 mg/kg administered via oral gavage measured at 4 hrs by LC-MS/MS method; type: ADME, organism-based; details: read-out: Drug uptake; procedure, shortened: as §3
[35] = Tmax in Sprague-Dawley rat brain at 40 mg/kg administered via oral gavage by LC-MS/MS method; type: ADME, organism-based
Cortical neurone [36] = test: Neuroprotective activity against H2O2-induced damage in Sprague-Dawley rat primary cortical neurons assessed as cell viability at 1 uM after 24 hrs by MTT assay (reference value: 70 +/- 2.6%); type: functional; details: read-out: Activity
[37] = Plasma concentration in Sprague-Dawley rat at 40 mg/kg administered via oral gavage measured at 0.25 hrs by LC-MS/MS method; type: ADME, organism-based; procedure, shortened: as §3
[38] = Drug uptake in Sprague-Dawley rat brain at 40 mg/kg administered via oral gavage measured at 12 hrs by LC-MS/MS method; type: ADME, organism-based; details: read-out: Drug uptake; procedure, shortened: as §3
[39] = Drug uptake in Sprague-Dawley rat brain at 40 mg/kg administered via oral gavage measured at 0.083 hrs by LC-MS/MS method; type: ADME, organism-based; details: in vivo, BLD = below limit of detection; procedure, shortened: as §3
[40] = Drug uptake in Sprague-Dawley rat brain at 40 mg/kg administered via oral gavage measured at 6 hrs by LC-MS/MS method; type: ADME, organism-based; details: read-out: Drug uptake; procedure, shortened: as §3
[41] = AUC (0 to t) in Sprague-Dawley rat brain at 40 mg/kg administered via oral gavage by LC-MS/MS method; type: ADME, organism-based; details: in vivo
[42] = Plasma concentration in Sprague-Dawley rat at 40 mg/kg administered via oral gavage measured at 8 hrs by LC-MS/MS method; type: ADME, organism-based; procedure, shortened: as §3
Cortical neurone [43] = test: Neuroprotective activity against H2O2-induced damage in Sprague-Dawley rat primary cortical neurons assessed as cell viability at 50 uM after 24 hrs by MTT assay (reference value: 70 +/- 2.6%); type: functional; details: read-out: Activity

Structure (SMILES): COc1ccc2c(c1)c1cc(C=O)c3c(c1n2C)C=CC(C)(C)O3
- viability at 10 µM (PC-12 [1]): 94.4%
- viability at 10 µM (PC-12 [2]): 93.8%

Structure (SMILES): CCCCC1OC(=O)c2ccccc21 (stereo not drawn) [RAC-3-N-BUTYLPHTHALIDE]
- Activity (Rattus norvegicus [3]): Active
- Activity (Rattus norvegicus [4]): 87.6%
- survival at 80 mg/kg (Rattus norvegicus [5]; 168 h): 68.8%
- Activity (Rattus norvegicus [6]): Active

Structure (SMILES): Cc1cc2c([nH]c3ccc(C(C)(C)C)cc32)c2c1OC(C)(C)C=C2
- concentration at 1 h [7]: 129 ng/g
- Activity (Rattus norvegicus [8]): 94.7%
- Tmax [9]: 6 h
- concentration at 0.5 h [10]: 157 ng/mL
- Drug uptake [11]: Bld
- concentration at 24 h [12]: 19.6 ng/mL
- viability at 10 µM (Cortical neurone [13]): 119%
- concentration at 4 h [14]: 1110 ng/mL
- Activity (Rattus norvegicus [15]): Active
- viability at 10 µM (PC-12 [1]): 96.1%
- AUC(0-t) [16]: 18800 ng·h/mL
- Activity [17]: Active
- concentration at 8 h [18]: 5890 ng/g
- concentration at 1 h [19]: 324 ng/mL
- concentration at 2 h [20]: 871 ng/mL
- concentration at 2 h [21]: 1160 ng/g
- survival at 40 mg/kg (Rattus norvegicus [22]): 62.5%
- concentration at 24 h [23]: 472 ng/g
- Cp [24]: Bld
- Activity (Rattus norvegicus [5]): inactive
- Kp [25]: 4.3
- Cmax [26]: 1510 ng/mL
- survival at 20 mg/kg (Rattus norvegicus [27]): 81.3%
- Activity (Rattus norvegicus [28]): Active
- Activity (Rattus norvegicus [29]): Active
- concentration at 12 h [30]: 1040 ng/mL
- viability at 10 µM (PC-12 [2]): 96.8%
- concentration at 6 h [31]: 1510 ng/mL
- concentration at 0.5 h [32]: 38.5 ng/g
- Cmax [33]: 5890 ng/g
- concentration at 4 h [34]: 3080 ng/g
- Tmax [35]: 8 h
- viability at 1 µM (Cortical neurone [36]): 97.6%
- concentration at 0.25 h [37]: 264 ng/mL
- concentration at 12 h [38]: 5330 ng/g
- Drug uptake [39]: Bld
- concentration at 6 h [40]: 4720 ng/g
- AUCt [41]: 80618 ng·h/g
- concentration at 8 h [42]: 1140 ng/mL

Structure (SMILES): CC1=NN(c2ccccc2)C(=O)C1 [EDARAVONE]
- viability at 10 µM (Cortical neurone [13]): 85.2%
- Activity [17]: Active
- viability at 50 µM (Cortical neurone [43]): 86.7%

Structure (SMILES): COc1ccc2[nH]c3c4c(c(C=O)cc3c2c1)OC(C)(C)C=C4 [CLAULANSINE F]
- viability at 10 µM (PC-12 [1]): 93.1%
- viability at 10 µM (PC-12 [2]): 87.7%

Reference: ChEMBL document CHEMBL4138219, “Pyrano[3,2-a]carbazole alkaloids as effective agents against ischemic stroke in vitro and in vivo” (Eur J Med Chem, 2018)
